Tests used:
[1] = species on record: Rattus norvegicus; experiment: Tested for potentiating activity on the responses of rat anococcygeus muscle to norepinephrine (NE)at a concentration of 3 x 10e -7 M; assay type: functional, Muscle tissue
Procedure, shortened: (§1)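 Isolated rat anococcygeus muscle. Concentration-response curves to norepinephrine (NE) were run with and without the test compound, and potentiation was judged from the shift at low NE concentrations. pD2 is the negative log of the molar NE concentration giving 50% of maximal response. Activity ratio is the antilog of the pD2 difference with versus without compound, with no compound set at 1.0. n is the number of experiments.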

[2] = species on record: Rattus norvegicus; experiment: Tested for potentiating activity on the responses of rat anococcygeus muscle to norepinephrine (NE)at a concentration of 10e-6 M; assay type: functional, Muscle tissue; procedure, shortened: as §1
[3] = Activity ratio, difference between the pD2 values for NE obtained in the absence and presence at 10e-6 M; assay type: functional; procedure, shortened: as §1
[4] = Activity ratio, difference between the pD2 values for NE obtained in the absence and presence at 3 x 10e-7 M; assay type: functional; procedure, shortened: as §1
[5] = Activity ratio, difference between the pD2 values for NE obtained in the absence and presence at 3 x 10 E -6 M; assay type: functional; procedure, shortened: as §1
[6] = Activity ratio, difference between the pD2 values for NE obtained in the absence and presence at 10e-7 M; assay type: functional; procedure, shortened: as §1
[7] = Activity ratio, difference between the pD2 values for NE obtained in the absence and presence at 0 (absence of potentiating compound); assay type: functional; procedure, shortened: as §1
[8] = species on record: Rattus norvegicus; experiment: Tested for potentiating activity on the responses of rat anococcygeus muscle to norepinephrine (NE)at a concentration of 0 (absence of potentiating compound); assay type: functional, Muscle tissue; procedure, shortened: as §1
[9] = species on record: Rattus norvegicus; experiment: Tested for potentiating activity on the responses of rat anococcygeus muscle to norepinephrine (NE)at a concentration of 3 x 10e-6 M; assay type: functional, Muscle tissue; procedure, shortened: as §1
[10] = species on record: Rattus norvegicus; experiment: Tested for potentiating activity on the responses of rat anococcygeus muscle to norepinephrine (NE)at a concentration of 10e-7 M; assay type: functional, Muscle tissue; procedure, shortened: as §1
[11] = Activity ratio, difference between the pD2 values for NE obtained in the absence and presence at 3 x 10 E -7 M; assay type: functional; procedure, shortened: as §1
[12] = species on record: Rattus norvegicus; experiment: Tested for potentiating activity on the responses of rat anococcygeus muscle to norepinephrine (NE)at a concentration of 10 E -6 M; assay type: functional, Muscle tissue; procedure, shortened: as §1
[13] = species on record: Rattus norvegicus; experiment: Tested for potentiating activity on the responses of rat anococcygeus muscle to norepinephrine (NE)at a concentration of 3 x 10 E -6 M; assay type: functional, Muscle tissue; procedure, shortened: as §1
[14] = Activity ratio, difference between the pD2 values for NE obtained in the absence and presence at 10 E -6 M; assay type: functional; procedure, shortened: as §1
[15] = species on record: Rattus norvegicus; experiment: Tested for potentiating activity on the responses of rat anococcygeus muscle to norepinephrine (NE)at a concentration of 3 x 10 E -7 M; assay type: functional, Muscle tissue; procedure, shortened: as §1
[16] = Activity ratio, difference between the pD2 values for NE obtained in the absence and presence at 10 E -7 M; assay type: functional; procedure, shortened: as §1
[17] = species on record: Rattus norvegicus; experiment: Tested for potentiating activity on the responses of rat anococcygeus muscle to norepinephrine (NE)at a concentration of 10 E -7 M; assay type: functional, Muscle tissue; procedure, shortened: as §1

Compound	pD2 [1]	pD2 [2]	Ratio [3]	Ratio [4]	Ratio [5]	Ratio [6]	Ratio [7]	pD2 [8]	pD2 [9]	pD2 [10]	Ratio [11]	pD2 [12]	pD2 [13]	Ratio [14]	pD2 [15]	Ratio [16]	pD2 [17]
CN1Cc2ccccc2C(O)(c2ccccc2)C1 (racemic)	6.73	7.18	8.5	3	17.8	1.5	1	6.25	7.5	6.42	–	–	–	–	–	–	–
CN1Cc2ccccc2[C@@](O)(c2ccccc2)C1	–	–	–	–	1.1	–	1	6.23	–	–	1	6.23	6.27	1	6.24	–	–
CN1Cc2ccccc2[C@](O)(c2ccccc2)C1	–	–	–	–	21.4	–	1	6.23	–	–	6	7.28	7.56	11.2	7.01	2.3	6.6
